# Most compounds without a hit are left out; they make up all but 3.1% or so of the library.
# KCNQ1 inh – inhibitors of human KCNQ1 potassium channel; CHO-K1 KCNQ1, FluxOR thallium flux fluorescence; hits give high values; B-score at 10 µM; 310,000 compounds, 1.3% hits;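 active = compounds whose thallium flux B-score, printed positive for inhibition, exceeds three library SD while starting fluorescence stays within three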;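 also: channel opened by potassium depolarization with thallium stimulus after 20 min compound exposure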
# KCNK9 block – inhibitors of human KCNK9 two-pore domain potassium channel | Q9NPC2 | B-score at 10 µM | AID 488922 | HEK293 KCNK9, FluxOR thallium flux fluorescence; hits give low values | 310,000 compounds, 1.2% hits;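 active = ratio B-score over 3 SD below the library mean, with starting fluorescence within 5 SD of its mean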;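 also: negative B-score means less thallium flux so channel inhibition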
# KCNK3 inh – human KCNK3 channel inhibition, primary screen; O14649; CHO-KCNK3 thallium flux, FluxOR fluorescence; hits give low values; B-score at 10 µM; 340,000 compounds, 0.84% hits; AID 602410;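 active = B-score under library mean minus 4 SD, starting fluorescence ratio at most library mean plus 5 SD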;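 also: more negative B-score means stronger inhibition of thallium flux through KCNK3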
# hERG rescue – compounds protecting human hERG from proarrhythmic drug block | 310,000 compounds, 0.51% hits | CHO-hERG, FluxOR thallium flux, dofetilide IC70 present | activation (rescue from dofetilide block), less the hit threshold, % at 10 µM | Q12809;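 active = activation above the mean of controls blocked by dofetilide plus 5 SD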;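 also: thallium influx through hERG after potassium depolarization seen as dye fluorescence rise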
# Target sequence (Q12809 whole entry, looked up): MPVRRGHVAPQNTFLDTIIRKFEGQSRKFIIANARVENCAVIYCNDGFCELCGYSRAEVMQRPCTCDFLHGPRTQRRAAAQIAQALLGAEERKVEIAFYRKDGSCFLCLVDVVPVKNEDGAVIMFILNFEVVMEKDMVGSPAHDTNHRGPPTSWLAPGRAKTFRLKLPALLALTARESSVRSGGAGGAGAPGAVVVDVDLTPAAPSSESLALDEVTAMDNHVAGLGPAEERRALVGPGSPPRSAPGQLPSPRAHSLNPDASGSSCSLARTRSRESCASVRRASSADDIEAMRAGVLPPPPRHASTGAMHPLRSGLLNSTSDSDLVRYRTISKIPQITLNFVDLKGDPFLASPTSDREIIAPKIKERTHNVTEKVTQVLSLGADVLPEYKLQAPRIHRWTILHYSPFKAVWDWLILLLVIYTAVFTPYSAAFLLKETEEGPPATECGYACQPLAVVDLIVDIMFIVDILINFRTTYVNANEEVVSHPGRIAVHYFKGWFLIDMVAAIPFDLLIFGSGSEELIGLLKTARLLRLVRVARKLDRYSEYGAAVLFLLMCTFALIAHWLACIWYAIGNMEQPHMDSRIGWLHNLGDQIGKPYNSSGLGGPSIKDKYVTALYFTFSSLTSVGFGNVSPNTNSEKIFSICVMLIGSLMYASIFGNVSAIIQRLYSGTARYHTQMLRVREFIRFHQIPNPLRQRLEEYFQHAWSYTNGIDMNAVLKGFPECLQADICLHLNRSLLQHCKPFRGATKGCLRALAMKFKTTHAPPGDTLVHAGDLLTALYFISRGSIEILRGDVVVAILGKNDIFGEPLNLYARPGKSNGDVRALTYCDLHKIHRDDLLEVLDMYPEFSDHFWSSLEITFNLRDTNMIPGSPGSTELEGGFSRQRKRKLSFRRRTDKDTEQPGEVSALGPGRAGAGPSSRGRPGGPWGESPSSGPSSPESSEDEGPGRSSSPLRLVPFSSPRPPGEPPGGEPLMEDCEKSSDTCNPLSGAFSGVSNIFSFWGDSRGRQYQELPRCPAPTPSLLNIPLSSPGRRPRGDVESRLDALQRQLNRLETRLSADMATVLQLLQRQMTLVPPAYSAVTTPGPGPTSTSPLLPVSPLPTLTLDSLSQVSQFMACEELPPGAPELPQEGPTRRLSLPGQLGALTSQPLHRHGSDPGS
# KCNQ1 act – potentiators or activators of human KCNQ1 potassium channel; B-score at 10 µM; P51787; CHO-K1 KCNQ1, thallium flux FluxOR fluorescence; hits give high values; 310,000 compounds, 0.35% hits;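 active = fluorescence ratio B-score, a plate-corrected score, at least three library SD, with initial intensity B-score within 5 SD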
#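 Assay system: CHO-K1 cells stably expressing KCNQ1; Medium: assay buffer with matched DMSO; Also added: K+/Tl+ depolarizing stimulus; Dosing: single dose; Timing: dye 90 min, compound 20 min, room temperature; Measured by: kinetic FluxOR thallium fluorescence, 10-s 1-Hz baseline, 110-s post-stimulus read; Read-out: peak-minus-minimum fluorescence over initial fluorescence, negative-control normalized, B-scored.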
# KCNK9 inh conf – confirmation of human KCNK9 potassium channel inhibitors. shares compounds with KCNK9 block. HEK293 KCNK9 cells, FluxOR thallium flux fluorescence. inhibition, % at 10 µM. 4,900 compounds, 43% hits;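 active = thallium signal inhibited by more than 5 SD of the compound-free buffer control wells, on both duplicate plates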
# Kir21 sel – mouse Kir2.1 off-target activity of KCNK9 modulators; Kir2.1 cells, FluxOR thallium flux fluorescence; inhibition, % at 10 µM; AID 492993; 4,900 compounds, 4% hits; shares compounds with KCNK9 block;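 active = thallium signal drop more than 5 SD beyond the mean of the no-compound control wells, seen in both duplicate plates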;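 also: signal is fluorescence rise after thallium addition divided by baseline fluorescence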
# HEK293 Tl ctr – second counter-screen for KCNK9 modulators: effect in non-induced cells. shares compounds with KCNK9 block. non-induced KCNK9-HEK293, FluxOR thallium flux. inhibition, % at 10 µM. 4,900 compounds, 40% hits;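 active = thallium signal drop beyond 5 SD of the untreated control mean, on both duplicate plates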
# KCNK3 inh conf – confirmation of human KCNK3 two-pore domain potassium channel inhibitors | shares compounds with KCNK3 inh | CHO-KCNK3 thallium flux, FluxOR fluorescence; 0% buffer, 100% carvedilol maximal block | ratio percent of control, % at 10 µM | 2,400 compounds, 99% hits;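 active = ratio percent of control, averaged over triplicates, above buffer control mean plus 5 SD, cut at about 64% in these data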;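 also: ratio is the fluorescence rise from min to max over baseline after thallium stimulus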
# KCNK3 noninduced – activity in cells without induced KCNK3 expression; shares compounds with KCNK3 inh; non-induced KCNK3 parental cells, FluxOR thallium flux; hits give low values; thallium flux ratio (lower = more inhibition) at 10 µM; 2,400 compounds, 40% hits;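 active = thallium flux ratio, averaged over three wells, more than 5 SD below the buffer control mean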;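 also: host cells are CHO cells without KCNK3 induction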
# Hits are given with their value; – = inactive; · = no result shown.
SMILES,KCNQ1 inh,KCNK9 block,KCNK3 inh,hERG rescue,KCNQ1 act,KCNK9 inh conf,Kir21 sel,HEK293 Tl ctr,KCNK3 inh conf,KCNK3 noninduced
COc1cc(C(=O)NNC(=O)c2cccn2C)cc(OC)c1OC,–,–,–,–,–,·,·,·,·,·
CC1=CC(C)(C)N(C(=O)c2ccccc2)c2ccc(C)cc21,–,–,–,–,–,·,·,·,·,·
CCOc1ccc(CCNC(=O)CSCC(=O)Nc2ccc(OC)cc2)cc1OCC,·,·,–,·,·,·,·,·,·,·
Cc1ccc(NC(=O)CN(c2ccc(Cl)cc2)S(=O)(=O)c2cc([N+](=O)[O-])ccc2Cl)c(C)c1,–,-14,-15,–,–,62%,–,36%,115,–
COC(=O)c1cc(=O)n(Cc2cccs2)c(=Nc2ccc(F)cc2)s1,–,–,–,–,–,·,·,·,·,·
O=C(Nc1ccccc1)C1=C(O)CC(c2ccco2)CC1=Nc1ccccc1 (stereo unspecified),–,-12,–,–,–,27%,–,36%,115,0.16
Cc1ccc(S(=O)(=O)c2nc(NCc3ccc4c(c3)OCO4)sc2Cl)cc1,–,-11,–,–,–,42%,32%,42%,130,0.16
C#CCOc1nc(Nc2cccc([N+](=O)[O-])c2)nc(OCC#C)n1,–,-18,-11,–,–,51%,–,–,107,–
CCCCc1nc(SCC(=O)N2CCCC2)c2c(=O)n(C)c(=O)n(C)c2n1,–,–,–,–,–,·,·,·,·,·
CSc1nsc(SC)c1C(=O)Nc1ccc(C(C)(C)C)cc1,–,-14,-13,–,–,53%,–,28%,112,–
OC(CNc1nc(C(F)(F)F)nc2ccccc12)c1ccccc1 (stereo unspecified),–,-12,-13,–,–,61%,–,–,118,–
O=C(C[C@H]1C(=O)N(CCc2ccccc2)C[C@@H]1Cc1ccccc1)Nc1ccccc1,–,–,–,–,–,·,·,·,·,·
CCC(=O)c1ccccc1OCCCN1CCC(Cc2ccccc2)CC1,–,–,-10.1,–,–,–,–,–,88.0,0.132
O=C(CCN1CCN(c2ccccc2F)CC1)Nc1cccc(F)c1,–,–,–,–,–,·,·,·,·,·
CC(C)Oc1cccc(C(=O)C2CCCN(C(=O)c3ccnn3C)C2)c1 (stereo unspecified),–,–,-10,–,–,–,–,–,98,–
CCCS(=O)(=O)c1nc(S(=O)(=O)c2ccc(Cl)cc2)c(N2CCC(O)CC2)s1,–,–,–,–,–,·,·,·,·,·
O=C1N=c2ccc(Br)cc2=C1c1sc(=S)n(NS(=O)(=O)c2ccccc2)c1O,–,–,–,–,–,–,–,–,·,·
CC(C)CCN(C(=S)Nc1cccc(F)c1)C(C)c1cccs1 (stereo unspecified),–,-10,-14,–,–,50%,–,50%,119,0.15
CC(C)c1ccccc1NC(=O)COC(=O)c1c2c(nc3ccccc13)CCN(Cc1ccccc1)C2,–,-12,-9.7,–,–,66%,–,–,132,0.14
CCOC(=O)C1CCN(c2nc(-c3ccc(C)cc3)nc3ccccc23)CC1,–,-8.2,-9.2,–,–,48%,–,30%,108,–
COc1ccc(C(=O)OC2CCN(c3ncc(C(F)(F)F)cc3Cl)CC2)cc1,–,–,–,–,–,–,–,–,·,·
COc1ccc(/[N+]([O-])=C/c2ccco2)cc1,·,·,–,·,·,·,·,·,·,·
CCOC(=O)C1=C(CC)OC(N)=C(C#N)C1c1cccs1 (stereo unspecified),–,–,–,–,–,·,·,·,·,·
CCN(C(=O)COC(=O)c1ncc(Cl)c(Cl)c1Cl)c1c(N)n(Cc2ccccc2)c(=O)[nH]c1=O,·,·,–,·,·,·,·,·,·,·
O/N=C(\c1ccc(Cl)cc1Cl)c1ncc(C(F)(F)F)cc1Cl,–,-13,-9.8,–,–,62%,–,44%,97,0.14
SMILES,KCNQ1 inh,KCNK9 block,KCNK3 inh,hERG rescue,KCNQ1 act,KCNK9 inh conf,Kir21 sel,HEK293 Tl ctr,KCNK3 inh conf,KCNK3 noninduced
S=C(NCCc1ccccc1)N/N=C/c1ccccc1Cl,–,–,–,–,–,–,–,–,·,·
Cc1ccc(C)c(-c2csc(N/N=C/c3ccco3)n2)c1,–,-8.9,-11,–,–,38%,–,27%,115,0.16
Cc1ccc(C(=O)Nc2nc(-c3ccccn3)cs2)o1,–,–,–,–,–,·,·,·,·,·
Cc1cccc(OCC(=O)NC(C)C(=O)N/N=C/c2c(OCc3ccccc3)ccc3ccccc23)c1 (stereo unspecified),–,-16,-9.4,–,–,66%,–,48%,105,–
CC[C@]12c3[nH]c4ccccc4c3CCN1C(=O)C(CC(=O)NCCC1=CCCCC1)C[C@@H]2C(=O)N1CCN(C(=O)C2CC2)CC1 (stereo partly specified),·,·,–,·,·,·,·,·,·,·
CC(C)CN(CC(C)C)C(=O)c1cccc(S(=O)(=O)N2CCc3ccccc32)c1,–,-8.84,-9.74,–,–,40.5%,–,37.0%,111.3,–
Cc1onc(-c2ccc(Cl)cc2)c1-c1ccnc(SCC(=O)Nc2ccc(C(C)C)cc2)n1,–,-9.6,-11.4,–,–,40.5%,–,29.0%,115.0,–
NC(=O)C1CCN(C(=O)c2ccc(NS(=O)(=O)c3ccc(F)c(F)c3)cc2)CC1,·,·,–,·,·,·,·,·,·,·
CC(=O)c1ccc2c(c1)N(C)c1ccccc1S2,–,–,–,–,–,–,–,–,·,·
COc1ccccc1NC(=O)C(=O)NCC(c1ccco1)N1CCc2ccccc2C1 (stereo unspecified),–,–,–,–,–,–,–,–,·,·
COc1ccc(NC(=O)CSc2nnc(Cc3cccs3)n2-c2ccc(C)cc2)cc1,–,–,–,–,–,–,–,–,·,·
COc1ccc(C)cc1NC(=O)c1cccc(C(=O)Nc2cc(C)ccc2OC)n1,–,-16,–,–,–,61%,–,32%,107,–
CC1CN(c2nc3ccccc3cc2-c2ccccc2)CC(C)O1 (stereo unspecified),–,–,–,–,–,–,–,–,·,·
CC(C)OC(=O)COc1ccc(-c2ccccc2)cc1,–,-9.24,-11.1,–,–,–,–,–,96.7,–
COc1ccc(/C=N/NC(=O)c2ccccc2OCc2ccccc2)c(OC)c1,11,-21,-12,–,–,72%,–,–,126,0.14

# Assay outcomes deposited in PubChem by Johns Hopkins Ion Channel Center.
